The list is not random: actives were taken first. Their share in the collection is about 3.6%.
BB579 growth dn – chemicals that inhibit yeast BB579 growth in restrictive medium (lifespan-shortening candidates); S. cerevisiae BB579 growth, OD615, 48 h; inhibition, % at 10 µM; hit rate 0.51% among 140,000; AID 804;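 active = inhibition above a set limit, 3 SD over the mean compound inhibition, cut at about 44% in these data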
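Material: Saccharomyces cerevisiae DeaD strain BB579, replicative lifespan model yeast; buffer or medium: CSMM-D restrictive synthetic medium containing dextrose (glucose); compound: 10 µM single dose, DMSO 0.25%; timing: 48 h compound exposure at 30 °C after 4 h preincubation; signal: turbidity as optical density at 615 nm; benchmarks: positive control amphotericin B 10 µg/mL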
Yeast lifespan up – yeast lifespan extension; S. cerevisiae growth with nicotinamide, OD615; deaD strain in restrictive glucose medium; inhibition of the nicotinamide effect, % at 10 µM; hit rate 0.68% among 130,000;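 active = inhibition above a set limit, placed 3 SD over the median of all compounds, cut at about 26% in these data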;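 also: 0% = nicotinamide-treated wells and 100% = cells grown without nicotinamide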
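Test system: DeaD-strain S. cerevisiae / Buffer or medium: restrictive glucose medium / Also added: nicotinamide 1.5 mM / Doses: one concentration, 10 µM, DMSO 0.25% / Schedule: 48 h at 30 °C / Signal: OD615 measurement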
Measles CPE – protection of cells from measles virus | hit rate 1.5% among 140,000 | Measles virus-infected cells, CPE protection, absorbance | protection (pct of control), % at 4 µM; in the data active = protection mostly above about 24%, no sharp cut-off; inactive = mostly below about 26%
RAM network inh – blocks the yeast RAM network; inhibition, % at 50 µM; hit rate 1.8% among 190,000; S. cerevisiae dse1pr::URA3 reporter, 5-FOA growth OD615, 2 d; analog-sensitive cbk1-as2 kinase mutant strain; AID 868;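 active = inhibition above a set limit, 3 SD over mean compound inhibition, cut at about 8.4% in these data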;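 also: 0% = DMSO-only wells with no growth and 100% = 10 µM 1-NA-PP1 full growth; inhibition rescues growth on 5-FOA so higher OD means more RAM inhibition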
* hit, by the source's call; . = no result given.

SMILES	BB579 growth dn	Yeast lifespan up	Measles CPE	RAM network inh
CCC(=O)NC1OC(CO)C(O)C(O)C1O (configuration not stated)	.	.	.	-0.1
Cc1nc2c(=O)n(C)c(=O)n(C)c2nc1Cl	5.4	75.1*	0.1	0.7
O=C(NCC(=O)N(c1ccc2c(c1)OCO2)C(C(=O)NC1CCCC1)c1cccs1)c1ccco1 (configuration not stated)	-35.7	-25.9	66.0*	2.9
COc1cc(/C=N/NC(=O)CCN2CCN(C(c3ccccc3)c3ccccc3)CC2)ccc1O	-28.9	-4.1	28.0*	0.5
CCCCC(=O)Nc1ccccc1C(=O)N1CCOCC1	-11.5	.	37.1*	0.4
COc1ccc(-c2n[nH]c(C)c2-c2ccc(Cl)cc2)c(O)c1	100.1*	-16.9	1.2	0.3
CC(=O)NNC(=S)NC(=O)c1ccc(C)cc1	.	.	.	-1.4
CS(=O)(=O)N(Cc1ccc(C(=O)NC2CCCC2)cc1)c1ccccc1	.	.	.	5.5
O=CN(c1ccccc1)c1ccc2ccccc2c1	.	.	.	-0.1
Cc1ccc(C(=O)Nc2sc(C)c(C)c2C(=O)c2ccccc2)cc1	-33.6	-8.7	6.1	4.2
Cc1cc(C)c2c(N=NN3CCOCC3)[nH]nc2n1	66.3*	-4.1	4.9	-1.1
Cc1ccc(-c2cc(-c3ccccc3Cl)[nH]n2)c(O)c1	91.8*	-18.6	11.4	0.0
Cc1oc(C(C)(C)C)c(CN2CCOCC2)c1C(=O)O	.	.	.	0.5
Cc1scc(C(=O)N/N=C/c2ccc(Cl)s2)c1C	-51.3	-5.0	8.7	0.4
Cc1cc(=O)oc2cc(OCCSc3nnc(-c4ccccc4)o3)ccc12	-7.3	-3.1	9.8	10.7*
CC1(C)CC(=O)c2cnc(NCC3CCCO3)nc2C1 (configuration not stated)	1.6	-4.1	29.7*	0.1
Cc1ccccc1NC(=O)c1ccc(N/N=C/c2ccccc2O)c([N+](=O)[O-])c1	-36.6	-1.9	6.5	8.7*
CCn1c(=O)c(C(=O)NCc2cccnc2)c(O)c2ccccc21	-34.0	17.2	19.9	0.4
Cc1ccc(Sc2ncccc2COC(=O)Nc2ccccc2)cc1	-47.8	-20.8	5.2	9.2*
Cc1cc(NC(=O)CN2C(=O)CC(c3ccco3)Sc3ccccc32)no1 (configuration not stated)	-14.1	-8.3	42.0*	0.0
CSCCC(NC(=O)COc1ccccc1)C(=O)O (configuration not stated)	.	.	.	2.2
CCOC(=O)C1=C(C)N=c2s/c(=C\c3ccncc3)c(=O)n2C1c1ccc2c(c1)OCO2 (configuration not stated)	-29.8	10.5	6.5	2.2
CN(C(=O)Nc1ccc(Cl)cc1Cl)[C@H]1c2cc(Br)ccc2OC[C@H]1CO	-70.6	-11.6	13.3	1.2
Cc1ccccc1-c1nsc(SCC(=O)Nc2ccc3c(c2)OCO3)n1	-5.8	0.7	6.5	9.4*
COc1cccc(NC(=S)N2CCN(c3ccccn3)CC2)c1	-10.4	3.0	5.6	-0.3
SMILES	BB579 growth dn	Yeast lifespan up	Measles CPE	RAM network inh
CCOC(=O)C1=C(CC)OC(N)=C(C#N)C1c1cc(OC)ccc1OC (configuration not stated)	-16.5	-1.3	15.7	1.4
O=C(Oc1ccccc1/C=C\C(=O)c1cc2ccccc2o1)c1ccccc1	-20.4	0.1	1.8	8.2
CC(C)c1ccc(OCC(=O)NC(=S)Nc2ccc3c4c(cccc24)CC3)cc1	-34.8	-14.5	11.5	9.1*
COc1ccccc1OC(=O)c1ccc(S(=O)(=O)N(C)C)cc1	-52.1	-2.8	44.4*	-0.6
Clc1ccc(COn2c(-c3ccc(Cl)cc3)nc3ccccc32)cc1	-48.4	-19.1	3.7	9.1*
O=c1c2sccc2n(Cc2ccc(F)cc2)c(=O)n1-c1ccc(F)cc1	-12.8	-1.4	34.7	10.3*
COc1cccc(/C=N/NC(=O)CNC(=O)c2ccc(S(=O)(=O)N3CCCC3)cc2)c1OC	.	.	.	4.8
Cc1ccc(-n2c(C)cc(C(=O)COC(=O)c3ccc[nH]c3=O)c2C)cc1	93.0*	-6.1	21.5	-0.3
O=C(NCCN1CCOCC1)c1ccc([N+](=O)[O-])cc1[N+](=O)[O-]	-19.3	0.8	2.6	0.1
CC(C)c1ccc(OCC(=O)Nc2ccc(OC(F)(F)F)cc2)cc1	-34.0	5.3	34.5*	2.9
O=C(COC(=O)c1n[nH]c2ccccc12)Nc1cccc(S(=O)(=O)N2CCOCC2)c1	.	.	.	1.5
Cc1cc(NC(=O)CSc2nnc(-c3c[nH]c4ccccc34)n2-c2ccc(F)cc2)no1	.	.	.	4.5
CC(C)c1ccc(/C=C(/C#N)c2nnc(NC(=O)c3ccccc3)s2)cc1	-14.8	-5.0	4.1	3.6
COc1ccc(CN2C(=O)N(c3ccc(OC)cc3)C(=O)C2CC(=O)Nc2ccccc2)cc1 (configuration not stated)	.	.	.	9.5*
Cc1cc(O)cc2c1C(c1ccc(F)cc1)CC1(CC(C)(C)NC(=S)N1)O2 (configuration not stated)	.	.	.	2.1
Cc1cc(C)c(C)c(S(=O)(=O)NC2CCN(Cc3ccccc3)CC2)c1C	.	.	.	-1.1
CC1(C)CC2(CCO1)OC(=O)CC2C(=O)Nc1ccccc1Cl (configuration not stated)	.	.	.	3.2
COc1ccc(-n2c(Cc3cc(=O)[nH]c(=O)[nH]3)nnc2SCc2ccccc2)cc1	6.0	-6.1	16.4	1.7
CC(C)(C)C(=O)NC1CCN(S(=O)(=O)c2ccc(C(F)(F)F)cc2)CC1	-42.6	0.5	6.0	1.8
COc1cc(NC(=O)C2CCCCC2)c(OC)cc1NC(=O)CN1CCCCC1	-93.6	0.1	47.4*	-1.4
COc1ccc(-c2cnn3c(N)c(S(=O)(=O)C(C)(C)C)cnc23)cc1	-1.8	30.0*	3.8	-0.2
CCOC(CCn1c(SCc2cccc([N+](=O)[O-])c2)nc2ccccc2c1=O)OCC	-61.0	12.5	10.2	10.8*
COc1cccc(Oc2cnc(N)nc2-c2ccc(OC)cc2O)c1	-52.0	-12.6	15.3	10.4*
O=C(Oc1cc(=O)n2ccccc2n1)c1ccccc1	-17.4	43.4*	7.9	-0.9
CC(C)NC(=O)COC(=O)/C=C/c1ccc(F)cc1	-11.1	-4.6	15.4	-1.3
SMILES	BB579 growth dn	Yeast lifespan up	Measles CPE	RAM network inh
S=C(NCCc1ccccc1)NC1CC2CCC(C1)N2Cc1ccccc1 (configuration not stated)	.	.	.	0.6
CC(=O)c1c(C)[nH]c(C(=O)OC2CCCCC2=O)c1C (configuration not stated)	-17.2	142.1*	28.9	2.0
Nc1ccc(Cc2nc3c(ccc4ccccc43)[nH]2)cc1	-54.5	-20.4	57.6*	-0.3
COc1ccc(C(CCc2ccc(C)o2)NC(=O)Nc2ccc(OC)cc2OC)cc1 (configuration not stated)	-7.2	-12.4	1.4	10.1*
CCOC(=O)Cc1nn2c(=O)cc(C)nc2s1	-19.4	-7.3	45.8*	0.2
OCCC1CN(Cc2ccccc2-c2ccco2)CCN1Cc1ccccc1 (configuration not stated)	.	.	.	0.1
COc1ccc(C(=O)C/C(=C\C(=O)c2ccc(C)cc2)c2ccccc2)cc1	-23.0	33.2*	0.1	10.9*
CCNC(=S)N/N=C/c1cn(Cc2ccccc2F)c2ccccc12	-16.4	-6.0	.	2.1
C=CCN(CC=C)c1ccc(N2C(=O)C3CCCCC3C2=O)cc1[N+](=O)[O-] (configuration not stated)	.	.	.	9.0*
CCNc1nc(NC(C)(C)C)nc(SCC(N)=O)n1	.	.	.	-0.9
O=C1c2ccccc2N2C(=O)c3ccccc3C2N1O (configuration not stated)	-32.7	38.5*	7.4	0.4
Cc1cc(C(=O)COC(=O)c2ccccc2O)c(C)n1Cc1cccs1	-48.0	-13.4	22.4	9.0*
COc1cc(Br)cc(-c2nc3c(c(=O)[nH]c(=O)n3Cc3ccccc3)n2C)c1O	-42.8	63.3*	4.4	2.7
